Data: ChEMBL document CHEMBL5058577, “EUbOPEN Chemogenomics Library 2 (Multiplex)” (2022)

System: U2OS
Experiment: Multiplex assay against U2OS
Assay type: toxicity, cell-based
Details: human
Summary of the method: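 Cells were classed with CellPathfinder machine-learning gating, first as Hoechst high-intensity objects or normal cells, then (normal cells) as healthy, pyknosed or fragmented nuclei, and finally (pyknosed cells) as mitotic or apoptotic. Staining of live cells at seeding used Hoechst33342, BioTracker Green Microtubule Cytoskeleton Dye, MitoTracker Red and Annexin V Alexa Fluor 680, with imaging on a CQ1 microscope at 37°C and 5% CO2 after compound addition. Tubulin, mitochondrial-mass and membrane-permeability phenotypes are per cents of healthy-nucleus cells.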

[1] = 12 h, 1 µM, compound concentration 1 uM, replicate 1
[2] = 12 h, 1 µM, compound concentration 1 uM, replicate 2
[3] = 12 h, 10 µM, compound concentration 10 uM, replicate 1
[4] = 12 h, 10 µM, compound concentration 10 uM, replicate 2
[5] = 24 h, 1 µM, compound concentration 1 uM, replicate 1
[6] = 24 h, 1 µM, compound concentration 1 uM, replicate 2
[7] = 24 h, 10 µM, compound concentration 10 uM, replicate 1
[8] = 24 h, 10 µM, compound concentration 10 uM, replicate 2
[9] = 48 h, 1 µM, compound concentration 1 uM, replicate 1
[10] = 48 h, 1 µM, compound concentration 1 uM, replicate 2
[11] = 48 h, 10 µM, compound concentration 10 uM, replicate 1
[12] = 48 h, 10 µM, compound concentration 10 uM, replicate 2

CCCOc1ccc2[nH]cc(C3=CCNCC3)c2n1.Cl
Population Apoptotic (%) [1]: 80% | Population Fragmented Nuclei (%) [1]: 31% | Population Healthy Nuclei (%) [1]: 58% | Population Hoechst High Intensity Objects (%) [1]: 2% | Population Membrane Permeable-Phenotype (%) [1]: 2% | Population Mitochondria Different-Phenotype (%) [1]: 1% | Population Mitotic Cells (%) [1]: 19% | Population Normal (%) [1]: 97% | Population Pyknosed Nuclei (%) [1]: 9% | Population Tubulin-Different-Phenotype (%) [1]: 1% | Total Cell Count [1]: 218 | Population Apoptotic (%) [2]: 87% | Population Fragmented Nuclei (%) [2]: 13% | Population Healthy Nuclei (%) [2]: 78% | Population Hoechst High Intensity Objects (%) [2]: 1% | Population Membrane Permeable-Phenotype (%) [2]: 11% | Population Mitochondria Different-Phenotype (%) [2]: 7% | Population Mitotic Cells (%) [2]: 12% | Population Normal (%) [2]: 98% | Population Pyknosed Nuclei (%) [2]: 8% | Population Tubulin-Different-Phenotype (%) [2]: 5% | Total Cell Count [2]: 98 | Population Apoptotic (%) [3]: 86% | Population Fragmented Nuclei (%) [3]: 24% | Population Healthy Nuclei (%) [3]: 66% | Population Hoechst High Intensity Objects (%) [3]: 4% | Population Membrane Permeable-Phenotype (%) [3]: 6% | Population Mitochondria Different-Phenotype (%) [3]: 5% | Population Mitotic Cells (%) [3]: 13% | Population Normal (%) [3]: 96% | Population Pyknosed Nuclei (%) [3]: 8% | Population Tubulin-Different-Phenotype (%) [3]: 3% | Total Cell Count [3]: 275 | Population Apoptotic (%) [4]: 60% | Population Fragmented Nuclei (%) [4]: 17% | Population Healthy Nuclei (%) [4]: 74% | Population Hoechst High Intensity Objects (%) [4]: 0% | Population Membrane Permeable-Phenotype (%) [4]: 12% | Population Mitotic Cells (%) [4]: 40% | Population Normal (%) [4]: 100% | Population Pyknosed Nuclei (%) [4]: 7% | Population Tubulin-Different-Phenotype (%) [4]: 6% | Total Cell Count [4]: 134 | Population Apoptotic (%) [5]: 70% | Population Fragmented Nuclei (%) [5]: 27% | Population Healthy Nuclei (%) [5]: 61% | Population Hoechst High Intensity Objects (%) [5]: 1% | Population Membrane Permeable-Phenotype (%) [5]: 6% | Population Mitochondria Different-Phenotype (%) [5]: 1% | Population Mitotic Cells (%) [5]: 29% | Population Normal (%) [5]: 98% | Population Pyknosed Nuclei (%) [5]: 10% | Population Tubulin-Different-Phenotype (%) [5]: 3% | Total Cell Count [5]: 252 | Population Apoptotic (%) [6]: 90% | Population Fragmented Nuclei (%) [6]: 18% | Population Healthy Nuclei (%) [6]: 73% | Population Hoechst High Intensity Objects (%) [6]: 2% | Population Membrane Permeable-Phenotype (%) [6]: 3% | Population Mitochondria Different-Phenotype (%) [6]: 3% | Population Mitotic Cells (%) [6]: 9% | Population Normal (%) [6]: 97% | Population Pyknosed Nuclei (%) [6]: 8% | Population Tubulin-Different-Phenotype (%) [6]: 2% | Total Cell Count [6]: 138 | Population Apoptotic (%) [7]: 92% | Population Fragmented Nuclei (%) [7]: 25% | Population Healthy Nuclei (%) [7]: 66% | Population Hoechst High Intensity Objects (%) [7]: 3% | Population Membrane Permeable-Phenotype (%) [7]: 5% | Population Mitochondria Different-Phenotype (%) [7]: 3% | Population Mitotic Cells (%) [7]: 7% | Population Normal (%) [7]: 96% | Population Pyknosed Nuclei (%) [7]: 8% | Population Tubulin-Different-Phenotype (%) [7]: 3% | Total Cell Count [7]: 323 | Population Apoptotic (%) [8]: 72% | Population Fragmented Nuclei (%) [8]: 14% | Population Healthy Nuclei (%) [8]: 78% | Population Hoechst High Intensity Objects (%) [8]: 0% | Population Membrane Permeable-Phenotype (%) [8]: 11% | Population Mitochondria Different-Phenotype (%) [8]: 2% | Population Mitotic Cells (%) [8]: 27% | Population Normal (%) [8]: 99% | Population Pyknosed Nuclei (%) [8]: 6% | Population Tubulin-Different-Phenotype (%) [8]: 4% | Total Cell Count [8]: 162 | Population Apoptotic (%) [9]: 91% | Population Fragmented Nuclei (%) [9]: 19% | Population Healthy Nuclei (%) [9]: 69% | Population Hoechst High Intensity Objects (%) [9]: 2% | Population Membrane Permeable-Phenotype (%) [9]: 5% | Population Mitochondria Different-Phenotype (%) [9]: 3% | Population Mitotic Cells (%) [9]: 8% | Population Normal (%) [9]: 97% | Population Pyknosed Nuclei (%) [9]: 10% | Population Tubulin-Different-Phenotype (%) [9]: 1% | Total Cell Count [9]: 350 | Population Apoptotic (%) [10]: 75% | Population Healthy Nuclei (%) [10]: 74% | Population Membrane Permeable-Phenotype (%) [10]: 9% | Population Mitotic Cells (%) [10]: 25% | Population Pyknosed Nuclei (%) [10]: 6% | Population Tubulin-Different-Phenotype (%) [10]: 3% | Total Cell Count [10]: 183 | Population Apoptotic (%) [11]: 100% | Population Fragmented Nuclei (%) [11]: 18% | Population Healthy Nuclei (%) [11]: 75% | Population Hoechst High Intensity Objects (%) [11]: 4% | Population Membrane Permeable-Phenotype (%) [11]: 5% | Population Mitochondria Different-Phenotype (%) [11]: 2% | Population Mitotic Cells (%) [11]: 0% | Population Normal (%) [11]: 95% | Population Pyknosed Nuclei (%) [11]: 6% | Population Tubulin-Different-Phenotype (%) [11]: 3% | Total Cell Count [11]: 423 | Population Apoptotic (%) [12]: 94% | Population Fragmented Nuclei (%) [12]: 13% | Population Healthy Nuclei (%) [12]: 78% | Population Hoechst High Intensity Objects (%) [12]: 0% | Population Membrane Permeable-Phenotype (%) [12]: 6% | Population Mitochondria Different-Phenotype (%) [12]: 3% | Population Mitotic Cells (%) [12]: 5% | Population Normal (%) [12]: 99% | Population Pyknosed Nuclei (%) [12]: 7% | Total Cell Count [12]: 243
